Screening results from PubChem.
Rows were chosen to be rich in hits. Some 4.1% of all compounds tested hit in one or more screens of this group.
MrgX1 allo act: human MrgX1 positive allosteric modulation, primary screen; B-score at 10 µM; AID 588675; Q96LB2; MrgX1-HEK293, Fluo-4 calcium flux, FDSS; active compounds read high; 310,000 compounds, 0.63% hits;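 active = plate-corrected calcium response at least 3 library SD above typical, normal starting fluorescence, not activating the receptor alone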;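 also: compound read alongside a low EC10 to EC30 dose of BAM8-22 agonist; peak minus trough fluorescence over baseline measured at the second addition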
MrgX1 antagonist: human MrgX1 receptor antagonism, primary screen; Q96LB2; MRGX1-HEK293 calcium flux, Fluo-4, BAM8-22 antagonism; active compounds read low; B-score at 10 µM; 310,000 compounds, 1.3% hits;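 active = calcium-response B-score plate-corrected more than 3 library SD below zero, starting fluorescence within 5 deviations, no agonist response on first addition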;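 also: peak minus trough fluorescence over baseline after final BAM8-22 challenge near maximal dose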
Kir21 inh: blocks the mouse Kir2.1 inward-rectifier potassium channel | P35561 | HEK293-Kir2.1, FluxOR thallium flux fluorescence; active compounds read low | 310,000 compounds, 0.85% hits | B-score at 10 µM;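 active = fluorescence ratio B-score at or below minus 3 SD of library scores, with starting-brightness B-score within 2 SD, cut at about -4.2 in these data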;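 also: channel flux triggered by added potassium and thallium sulfate stimulus; B-score of peak minus minimum fluorescence over baseline after thallium stimulus; more negative B-score means stronger Kir2.1 block with less thallium influx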
Target sequence (P35561 whole entry, looked up): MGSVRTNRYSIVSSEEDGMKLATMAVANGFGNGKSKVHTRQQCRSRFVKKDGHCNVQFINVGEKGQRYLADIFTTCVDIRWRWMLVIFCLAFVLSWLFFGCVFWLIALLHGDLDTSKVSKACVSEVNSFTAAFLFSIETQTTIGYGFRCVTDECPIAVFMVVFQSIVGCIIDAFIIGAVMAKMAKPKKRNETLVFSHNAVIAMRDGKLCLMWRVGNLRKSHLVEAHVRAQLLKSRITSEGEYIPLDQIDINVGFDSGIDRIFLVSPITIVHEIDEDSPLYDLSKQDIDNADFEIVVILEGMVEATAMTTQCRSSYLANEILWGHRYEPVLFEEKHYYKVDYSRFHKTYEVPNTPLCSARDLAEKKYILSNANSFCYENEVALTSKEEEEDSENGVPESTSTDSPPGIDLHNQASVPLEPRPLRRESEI
MrgX1 ag: agonists of human MrgX1 receptor. MrgX1-HEK293 cells, Fluo-4 calcium fluorescence, agonist mode; active compounds read high. B-score at 10 µM. 310,000 compounds, 0.44% hits;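 active = calcium response B-score plate-corrected fluorescence ratio at least 3 library SD, with starting fluorescence B-score inside 5 SD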
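Material – MrgX1-expressing HEK293 cells · Input – 15,000 cells seeded per well · Dosing – compound as first of three additions · Times – overnight seeding, then 1 h dark dye loading · Measured by – kinetic Fluo-4 NW fluorescence of intracellular calcium · Read-out – B-scored fluorescence response ratio · Benchmarks – positive and negative control wells on each plate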
RGS4 block: inhibitors of human RGS4; 310,000 compounds, 0.45% hits; AID 463165; HEK293 M3R/RGS4 inducible, Fluo-4 calcium flux; active compounds read high; triggered by carbachol at its EC20; B-score at 10 µM; P49798;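 active = B-score, a plate-corrected calcium signal, over three deviations above library mean, with baseline fluorescence within five deviations of library mean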;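 also: RGS4 expression induced by doxycycline in cells with stable M3 receptor; B-score is computed from the integrated fluorescence ratio over baseline after carbachol; higher B-score means a larger calcium signal and so more RGS4 inhibition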
Target sequence (P49798 whole entry, looked up): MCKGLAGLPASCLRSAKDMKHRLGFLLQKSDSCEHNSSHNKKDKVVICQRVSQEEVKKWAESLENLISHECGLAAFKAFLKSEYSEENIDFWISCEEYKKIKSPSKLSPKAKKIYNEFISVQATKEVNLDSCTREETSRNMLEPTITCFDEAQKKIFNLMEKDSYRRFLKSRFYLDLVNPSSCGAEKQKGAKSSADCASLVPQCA
RGS4 pot: potentiators or activators of RGS4. HEK293 M3R/inducible RGS4, carbachol calcium flux Fluo4; active compounds read low. B-score at 10 µM. 310,000 compounds, 0.92% hits. AID 463111;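 active = B-score of the integrated calcium signal more than 4 SD below the library mean, with starting fluorescence not abnormally high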;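 also: negative B-score means reduced calcium response which marks RGS4 activation or potentiation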
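Assay system: HEK293 FlpIn-TREx cells, stable M3R, doxycycline-inducible RGS4 / Probe or stimulus: carbachol, ECmax concentration / Times: overnight RGS4 induction, 30 min dye load 37 °C, 20 min compound RT / Signal: kinetic calcium fluorescence imaging with Fluo4-AM dye, 2 µM / Measure: Agonist-evoked peak-minus-minimum fluorescence over baseline, integrated ratio, B score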
Large screens that a line does not name were inactive.

COc1ccc(-c2cc(C(=O)N3CCC3)c3ccccc3n2)cc1OC	none
Cc1nc2nc(SCC(=O)NCCCN3CCCCC3)nn2c(C)c1Cc1ccccc1	none
O=C(COc1ccc(-c2ccccc2)cc1)N/N=C/c1ccccc1Br	none
CCOC(=O)c1cnc2sc3c(n2c1=O)CCCC3	MrgX1 antagonist -5.18 (no result: Kir21 inh, RGS4 block, RGS4 pot)
CCOC(=O)c1ccc(Nc2ncnc3ccc(C)cc23)cc1	none
O=C1/C(=C/c2cccs2)SC(=S)N1NS(=O)(=O)c1ccccc1	none
Cc1ccccc1CN1C(=O)c2ccccc2S(=O)c2ccc(C(=O)NCCCN3CCOCC3)cc21 (stereo unspecified)	none
COc1ccc(C[C@H]2CN3C(=NC[C@@H]3C(C)C)N2CCNC(=O)c2ccc(C)c(Br)c2)cc1	Kir21 inh -6.5
COc1ccc(C2CC(=O)c3c(C)nc(N4CCN(Cc5ccccc5)CC4)nc3C2)cc1OC (stereo unspecified)	none
CCN=c1scc(-c2ccccc2)n1/N=C/c1ccccn1	MrgX1 allo act 12
Cc1nnc2ccc(-c3cccc(NS(=O)(=O)c4ccccc4[N+](=O)[O-])c3)nn12	MrgX1 ag 29.2
COc1ccc(C(=O)NN2C(=S)N(c3ccc(OC)cc3)C(=O)C2CC(N)=O)cc1 (stereo unspecified)	none
COC(=O)c1ccc2c(c1)N(Cc1nc(-c3ccc(Cl)cc3)oc1C)C(=O)C1CCCN21 (stereo unspecified)	none
O=C(Nc1ccccc1)OCCNC(=O)c1cccc(Br)c1	none
COc1cc(C2C(C#N)=C(N)Oc3cc(O)ccc32)cc(OC)c1OC (stereo unspecified)	none
COCCn1c(C)cc(C(=O)CSc2ccc(NC(C)=O)cc2)c1C	none
c1cncc(CNc2cccc(-c3nc4ccccc4[nH]3)c2)c1	none
Cc1nnc2ccc(-c3cccc(NS(=O)(=O)c4ccccc4Cl)c3)nn12	none
N#C[C@H]1C2OC2c2ccccc2N1C(=O)c1ccccc1 (stereo partly specified)	MrgX1 antagonist -7.9
O=Cc1ccnc(-c2ccc(OC(=O)c3ccco3)cc2)n1	Kir21 inh -5.41, MrgX1 ag 75.5
COCCn1c(SCc2cccc([N+](=O)[O-])c2)nc2ccccc2c1=O	none
Cc1onc(-c2ccccc2)c1C(=O)N/N=C/C=C/c1ccccc1	none
CCCN1CCN(CCCNC(=O)C2CCCN(c3nc4ccc(OCC)cc4s3)C2)CC1 (stereo unspecified)	none
O=C(CSCC(=O)N1CCCCC1)Nc1nc(-c2cccs2)cs1	none
COc1ccc(Nc2ncc(C(=O)N3CCN(Cc4ccccc4)CC3)c3ccccc23)cc1	none
C=CCOc1ccccc1CN1CCC(Cc2ccccc2)CC1	Kir21 inh -4.27
Cc1ccc(S(=O)(=O)c2cc3c(=O)n4ccccc4nc3n(CCc3ccccc3)c2=N)cc1	RGS4 pot -7.2
CCCCCCCCCn1c2c(c(=N)c3c1CCC3)CCC2	Kir21 inh -15
CCCN(CCC)CCCNC(=S)Nc1ccc2nc(N3CCN(C)CC3)cc(C)c2c1	MrgX1 ag 29
CC(=O)c1ccc(N2CCN(c3ccc(C(F)(F)F)cn3)CC2)cc1	none
CCC(C)(C)NC(=O)C(C(C)C)N(CC1CCCO1)C(=O)CNS(=O)(=O)c1ccc(F)cc1 (stereo unspecified)	none
CCOC(=O)C1=C(C)N(C)C(=S)N(C)C1c1ccc(OC)cc1 (stereo unspecified)	none
CCN1CCN(CC(O)COC(c2ccccc2)c2ccccc2C)CC1 (stereo unspecified)	none
COc1ccc2[nH]c3c(c2c1)CCNC3c1ccc([N+](=O)[O-])o1 (stereo unspecified)	MrgX1 antagonist -5.6
CCOC(=O)C(C#N)C(Cc1ccccc1)c1ccco1 (stereo unspecified)	Kir21 inh -4.7
O=C(N/N=C/c1cn(-c2ccccc2)nc1-c1cccs1)c1ccccc1F	RGS4 pot -7.4
COc1cc(CNCCc2ccccc2)ccc1OCc1ccc(Cl)nc1	Kir21 inh -6.4
CN1[C@@H]2CC[C@H]1CC(OC(=O)C(CO)c1ccccc1)C2 (stereo partly specified)	RGS4 pot -7
Cc1c(O)ccc2cc(S(=O)(=O)c3ccccc3)c(=O)oc12	RGS4 pot -7.77
Cc1ccc(Cl)cc1N1CCN(C(CC(C)C)c2nnnn2CC2CCCO2)CC1 (stereo unspecified)	none
CCOC(=O)C1CCN(CCC(=O)Nc2ccc(Cl)cc2)CC1	none
CC1CC(C)CN(CCCNC(=O)c2ccc3c(c2)N(Cc2ccccc2)C(=O)c2ccccc2S3=O)C1 (stereo unspecified)	RGS4 pot -7.2
COC(=O)C1CCCCN1C(=O)c1ccc2oc(Cc3ccccc3)nc2c1 (stereo unspecified)	MrgX1 antagonist -5.3
CCCCOc1ccc(C(O)(CCN2CCOCC2)c2ccccc2)cc1 (stereo unspecified)	none
CCN1CCN(CC(=O)Nc2ccccc2)C(=O)C1=O	none
O=S(=O)(Nc1nc2ccccc2[nH]1)c1ccc2ccccc2c1	RGS4 pot -9.6
O=C(c1ccc(Br)cc1)c1coc2ccc(O)cc12	none
Cc1ccc(-c2[nH]c(-c3ccc(Cl)cc3)nc2SCC(=O)NCC2CCCO2)cc1 (stereo unspecified)	none
O=C(N/N=C/c1ccc(-c2ccc(Cl)c(C(=O)O)c2)o1)c1cc2c(ccc3ccccc32)o1	MrgX1 antagonist -9.8
COc1ccc(/C=C/CN2CCN(Cc3ccccc3)C(CCO)C2)cc1 (stereo unspecified)	none
O=C(COc1ccccc1)NCc1ccc(-n2cccc2)cc1	none
CCOc1cc(/C=C2\SC(=S)N(NS(=O)(=O)c3ccccc3)C2=O)ccc1O	MrgX1 ag 34.4
COc1cc(/C=N/NC(=O)c2ccccn2)ccc1OC(=O)c1ccccc1Br	RGS4 pot -8.12
O=C(Oc1ccc(Br)cc1C(=S)N1CCOCC1)c1ccc([N+](=O)[O-])cc1[N+](=O)[O-]	RGS4 pot -7.5
CN(c1ccccc1C(=O)Nc1ccc2c(c1)n(C)c(=O)n2C)S(C)(=O)=O	none
Brc1cccc(-c2nnc3n2CCCCC3)c1	none
Cc1cc(C)nc(SCc2ccc(C(=O)N/N=C/c3ccco3)cc2)n1	Kir21 inh -4.3
O=C(N/N=C/c1cccc(OC(=O)c2ccccc2Cl)c1)c1cccnc1	RGS4 pot -7.65
Cc1ccc(-c2csc(/C(C#N)=C(\O)CCl)n2)cc1	none (no result: MrgX1 allo act, MrgX1 antagonist, MrgX1 ag)
CCOC(=O)C1=C(C)N=C2SC(C(=O)OC)=CC(=O)N2C1c1ccc(F)cc1 (stereo unspecified)	Kir21 inh -5.4
O=C(NCCc1ccc(Cl)cc1)C1COc2ccccc2O1 (stereo unspecified)	Kir21 inh -4.7
CCCNC(=O)c1ccc2c(c1)ncn2-c1cc(C)cc(C)c1	none
Cc1ccc(C)c(NC(=S)NC(NC(=O)Cc2cccc3ccccc23)C(Cl)(Cl)Cl)c1 (stereo unspecified)	MrgX1 antagonist -9.09
N#C/C(=C(/O)COc1ccccc1)c1nc2ccccc2s1	none
COc1ccc(NS(=O)(=O)c2cccc3nsnc23)cc1OC	none
